Results as given in ChEMBL document CHEMBL1131063 (J Med Chem, 1998).

Columns and labels:
[1] = test system: Mus musculus; test: Inhibitory activity against carrageenan induced paw edema at a oral dose of 10 mg/kg in mouse 3 hours after carrageenan administration; type: functional
Procedure, shortened: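 Female Swiss mice (20–25 g), fasted 12 h with water available, in groups of six, dosed orally (0.5 mL) in ethanol/Tween 80/water 5:5:90 1 h before subplantar injection of 0.05 mL 3% w/v carrageenan into right hind paw. Paw volumes read by plethysmometer; edema = injected minus contralateral volume; percent inhibition vs vehicle controls; ANOVA with Dunnett's test.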

[2] = test system: Mus musculus; test: Inhibitory activity against carrageenan induced paw edema at a oral dose of 10 mg/kg in mouse 5 hours after carrageenan administration; type: functional
Procedure, shortened: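 Female Swiss mice (20–25 g) were fasted 12 h and dosed orally in ethanol/Tween 80/water (5:5:90), n = 6 per group. One hour later, 0.05 mL of 3% carrageenan was injected subplantar into the right hind paw. Edema was injected minus contralateral paw volume by plethysmometer, expressed as % inhibition versus control. ANOVA with Dunnett's test.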

[3] = molecular target: T1, Phospholipase A2, membrane associated (Homo sapiens) (UniProt P14555); test: Inhibitory activity against human synovial Phospholipase at 10 uM
T1 sequence (whole entry): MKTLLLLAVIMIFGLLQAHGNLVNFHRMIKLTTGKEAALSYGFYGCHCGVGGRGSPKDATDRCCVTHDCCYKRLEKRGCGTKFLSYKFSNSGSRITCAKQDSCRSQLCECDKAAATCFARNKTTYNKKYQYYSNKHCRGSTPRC
Procedure, shortened: (§1)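 Enzyme diluted in 100 mM Tris-HCl, 1 mM CaCl2, pH 7.5; preincubated 5 min at 37 °C with test compound or vehicle, then 15 min with autoclaved oleate-labeled membranes as substrate. Stopped with ice-cold BSA in saline (final 0.07% w/v), centrifuged 2500g 10 min at 4 °C. Supernatant radioactivity counted by liquid scintillation; percent inhibition at 10 μM, means ± SEM, n = 6.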

[4] = molecular target: Phospholipase A2, major isoenzyme (Sus scrofa) (UniProt P00592); test: Inhibitory activity against Porcine pancreatic secretory Phospholipase A2 at 10 uM; procedure, shortened: as §1
Sequence of Phospholipase A2, major isoenzyme (Sus scrofa) (P00592 23-146 limits assumed): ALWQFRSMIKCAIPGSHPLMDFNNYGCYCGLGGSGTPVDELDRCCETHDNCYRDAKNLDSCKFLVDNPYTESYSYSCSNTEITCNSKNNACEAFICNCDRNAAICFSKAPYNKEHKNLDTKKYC

[5] = molecular target: T2, Phospholipase A2 (Apis mellifera) (UniProt P00630); test: Inhibitory activity against bee secretory Phospholipase A2 enzyme at 10 uM
T2 sequence (whole entry): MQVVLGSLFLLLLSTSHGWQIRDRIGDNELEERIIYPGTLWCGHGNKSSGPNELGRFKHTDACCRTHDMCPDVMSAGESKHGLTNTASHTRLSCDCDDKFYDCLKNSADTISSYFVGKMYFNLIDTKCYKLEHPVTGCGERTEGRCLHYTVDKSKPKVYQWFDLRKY

[6] = test system: Phospholipase A2 (Naja naja); test: Inhibitory activity against naja naja secretory Phospholipase A2 at 10 uM; conditions: snake
[7] = molecular target: T2, Phospholipase A2 (Apis mellifera); test: Inhibitory activity against bee secretory Phospholipase A2 enzyme when pre-incubated with Hydroxylamine for 15 minutes
Procedure, shortened: (§2)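 Bee venom PLA2 was incubated at 41 °C with the test compound or methanol (control) in 100 mM Tris-HCl, 1 mM CaCl2, pH 7.5, for varied preincubation times. It was then diluted 2-fold with Tris buffer or with hydroxylamine (final 50 mM, pH 7.5) and held 2 h at 41 °C. PLA2 activity was then assayed. Final compound concentrations were 5–50 μM. n = 6.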

[8] = molecular target: T2, Phospholipase A2 (Apis mellifera); test: Inhibitory activity against bee secretory Phospholipase A2 enzyme when pre-incubated with Hydroxylamine for 5 minutes; procedure, shortened: as §2
[9] = molecular target: T3, Phospholipase A2, membrane associated (Homo sapiens, UniProt P14555); test: Inhibitory activity against human synovial recombinant Phospholipase enzyme
T3 sequence (P14555 whole entry): T1 sequence (whole entry)

[10] = molecular target: T2, Phospholipase A2 (Apis mellifera); test: Inhibitory activity against bee secretory Phospholipase A2 enzyme when pre-incubated for 60 minutes; procedure, shortened: as §2
[11] = molecular target: T2, Phospholipase A2 (Apis mellifera); test: Inhibitory activity against bee secretory Phospholipase A2 enzyme when pre-incubated with Hydroxylamine for 60 minutes; procedure, shortened: as §2
[12] = molecular target: T2, Phospholipase A2 (Apis mellifera); test: Inhibitory activity against bee secretory Phospholipase A2 enzyme when pre-incubated for 5 minutes; procedure, shortened: as §2
[13] = molecular target: T2, Phospholipase A2 (Apis mellifera); test: Inhibitory activity against bee secretory Phospholipase A2 enzyme when pre-incubated with Tris buffer for 60 minutes; procedure, shortened: as §2
[14] = molecular target: T2, Phospholipase A2 (Apis mellifera); test: Inhibitory activity against bee secretory Phospholipase A2 enzyme when pre-incubated with Tris buffer for 15 minutes; procedure, shortened: as §2
[15] = molecular target: T2, Phospholipase A2 (Apis mellifera); test: Inhibitory activity against bee secretory Phospholipase A2 enzyme when pre-incubated for 15 minutes; procedure, shortened: as §2
[16] = molecular target: T4, Phospholipase A2 (Apis mellifera, UniProt P00630); test: Inhibitory activity against bee secretory Phospholipase A2 enzyme
T4 sequence (P00630 whole entry): T2 sequence (whole entry)

[17] = molecular target: T2, Phospholipase A2 (Apis mellifera); test: Inhibitory activity against bee secretory Phospholipase A2 enzyme when pre-incubated with Tris buffer for 5 minutes; procedure, shortened: as §2
[18] = molecular target: T2, Phospholipase A2 (Apis mellifera); test: Inhibitory activity against secretory PLA2 enzyme (Bee venom) when pre-incubated with Hydroxylamine for 15 minutes; procedure, shortened: as §2
[19] = molecular target: T2, Phospholipase A2 (Apis mellifera); test: Inhibition against bee secretory PLA2 enzyme when pre-incubated for 5 minutes; procedure, shortened: as §2

| Compound | inhibition [3] | inhibition [4] | inhibition [5] | inhibition [6] | inhibition [8] | inhibition [10] | inhibition [11] | inhibition [13] | inhibition [14] | inhibition [15] | inhibition [17] | also measured |
| --- | --- | --- | --- | --- | --- | --- | --- | --- | --- | --- | --- | --- |
| COc1ccc2c(c1)c(CC(=O)O)c(C)n2C(=O)c1ccc(Cl)cc1 [INDOMETHACIN] | – | – | – | – | – | – | – | – | – | – | – | inhibition in vivo at 10 mg/kg [1]: 40%; inhibition in vivo at 10 mg/kg [2]: 42.3% |
| CC1=CCC(C2=CC(=O)OC2O)OC1O (stereo unspecified) | 3.2% | 6.8% | 14.9% | 3% | – | – | – | – | – | – | – | – |
| O=C1C=C(C2CC=C(Cc3ccccc3)CO2)C(O)O1 (stereo unspecified) | 15.5% | 17.4% | 30.3% | 7.6% | – | – | – | – | – | – | – | – |
| CC(C)=CCC/C(C)=C/CC/C(C)=C/CC1=CCC(C2=CC(=O)OC2O)OC1 (stereo unspecified) | 63.1% | 30% | 71.8% | – | 50.1% | 99.7% | 65.1% | 65.3% | 58.7% | 87.1% | 58.5% | inhibition [7]: 51.1%; IC50 [9]: 4200 nM; inhibition [12]: 85.6%; IC50 [16]: 1700 nM |
| CC1=CCC(C2=CC(=O)OC2O)OC1 (stereo unspecified) | 0.1% | 5.6% | 8% | 1.4% | – | – | – | – | – | – | – | – |
| C=C1CCC[C@H]2[C@](C)(CCC3=CCC(C4=CC(=O)OC4O)OC3)[C@H](C)CC[C@]12C (stereo partly specified) | – | – | – | – | 81.9% | 100% | 99.3% | 98.4% | 95.4% | 93.7% | 95.4% | inhibition [7]: 89.4%; inhibition [12]: 85.8% |
| O=C1C=C(C2CC=CC(O)O2)C(O)O1 (stereo unspecified) | 18.9% | 1% | 0.7% | 5.2% | – | – | – | – | – | – | – | – |
| O=C1C=C(C2CC=CCO2)C(O)O1 (stereo unspecified) | 42.3% | 0.2% | 9.3% | 10.1% | – | – | – | – | – | – | – | – |
| C/C=C/CC1=CCC(C2=CC(=O)OC2O)OC1 (stereo unspecified) | 24.8% | 17.6% | 40.1% | 7.1% | – | – | – | – | – | – | – | – |
| CC(C)=CCC/C(C)=C/CC/C(C)=C/CC1=CCC(C2=CC(=O)OC2O)OC1O (stereo unspecified) | 74.6% | 39.8% | 84.2% | 33.6% | 39.1% | 95.1% | 71.5% | 75.2% | 80.9% | 70.3% | 80.8% | inhibition in vivo at 10 mg/kg [1]: 42.9%; IC50 [9]: 900 nM; IC50 [16]: 500 nM; inhibition in vivo at 10 mg/kg [2]: 43.2%; inhibition [18]: 56.9%; inhibition [19]: 48.4% |
| CC1=C(CC/C(C)=C/CCC2=CC[C@H](C3=CC(=O)O[C@H]3O)O[C@H]2O)C(C)(C)CCC1 | 93.2% | 32.3% | 62.5% | – | 21% | 91.1% | 43.1% | 47.3% | 44.2% | 63.3% | 42.4% | inhibition [7]: 28%; inhibition [12]: 49.5% |
| O=C1C=C(C2CC=C(Cc3ccccc3)C(O)O2)C(O)O1 (stereo unspecified) | 11.9% | 16.1% | 16.1% | 7.1% | – | – | – | – | – | – | – | – |
| C/C=C/CC1=CCC(C2=CC(=O)OC2O)OC1O (stereo unspecified) | 21.2% | 15.1% | 24.8% | 1.8% | – | – | – | – | – | – | – | – |
